Data taken from ChEMBL document CHEMBL2331438, “An efficient domino reaction in ionic liquid: synthesis and biological evaluation of some pyrano- and thiopyrano-fused heterocycles” (2013).
In brackets after ≈: the same amount, converted by molar mass.

What was measured:
Salmonella typhi = experiment: Antibacterial activity against Salmonella typhi MTCC 98 after 24 hrs by broth microdilution method; assay type: functional, Salmonella enterica subsp. enterica serovar Typhi; conditions: Salmonella enterica, MTCC 98, 24 h
Candida albicans = experiment: Antifungal activity against Candida albicans MTCC 227 after 48 hrs by broth microdilution method; assay type: functional; conditions: MTCC 227, 48 h
Bacillus subtilis = experiment: Antibacterial activity against Bacillus subtilis MTCC 441 after 24 hrs by broth microdilution method; assay type: functional; conditions: MTCC 441, 24 h
Clostridium tetani = experiment: Antibacterial activity against Clostridium tetani MTCC 449 after 24 hrs by broth microdilution method; assay type: functional; conditions: MTCC 449, 24 h
Streptococcus pneumoniae = experiment: Antibacterial activity against Streptococcus pneumoniae MTCC 1936 after 24 hrs by broth microdilution method; assay type: functional; conditions: MTCC 1936, 24 h
Vibrio cholerae = experiment: Antibacterial activity against Vibrio cholerae MTCC 3906 after 24 hrs by broth microdilution method; assay type: functional; conditions: MTCC 3906, 24 h
Escherichia coli = experiment: Antibacterial activity against Escherichia coli MTCC 443 after 24 hrs by broth microdilution method; assay type: functional; conditions: MTCC 443, 24 h
[1] = test system: Mycobacterium tuberculosis; experiment: Antimycobacterial activity against Mycobacterium tuberculosis H37Rv at 250 ug/ml; assay type: functional
Method in brief: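 M. tuberculosis H37Rv tested on L.J. (Löwenstein–Jensen) medium.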

[2] = Antioxidant activity assessed as ascorbic acid equivalent ferric ion reducing activity per 100 gram at 200 ug/ml by FRAP assay; assay type: functional
Aspergillus fumigatus = experiment: Antifungal activity against Aspergillus fumigatus MTCC 3008 after 48 hrs by broth microdilution method; assay type: functional; conditions: MTCC 3008, 48 h

## Cc1nn(-c2ccccc2)c2c1[C@@H]1c3c(ccc4c(C)cc(=O)oc34)OC[C@@H]1C(C)(C)O2
Salmonella typhi
  MIC: 250 µg/mL (≈ 583 µM)
Candida albicans
  MIC: 1000 µg/mL (≈ 2330 µM)
Bacillus subtilis
  MIC: 200 µg/mL (≈ 467 µM)
Clostridium tetani
  MIC: 500 µg/mL (≈ 1170 µM)
Streptococcus pneumoniae
  MIC: 200 µg/mL (≈ 467 µM)
Vibrio cholerae
  MIC: 250 µg/mL (≈ 583 µM)
Escherichia coli
  MIC: 250 µg/mL (≈ 583 µM)
[1]
  inhibition at 250 µg/mL: 65%
[2]
  Activity: 146 mmol
Aspergillus fumigatus
  MIC: 200 µg/mL (≈ 467 µM)

## Cc1nn(-c2ccc(Cl)c(Cl)c2)c2c1[C@@H]1c3c(ccc4c(C)cc(=O)oc34)OC[C@@H]1CO2
Salmonella typhi
  MIC: 250 µg/mL (≈ 533 µM)
Candida albicans
  MIC: 500 µg/mL (≈ 1070 µM)
Bacillus subtilis
  MIC: 250 µg/mL (≈ 533 µM)
Clostridium tetani
  MIC: 100 µg/mL (≈ 213 µM)
Streptococcus pneumoniae
  MIC: 250 µg/mL (≈ 533 µM)
Vibrio cholerae
  MIC: 125 µg/mL (≈ 266 µM)
Escherichia coli
  MIC: 250 µg/mL (≈ 533 µM)
[1]
  inhibition at 250 µg/mL: 20%
[2]
  Activity: 120 mmol
Aspergillus fumigatus
  MIC: 500 µg/mL (≈ 1070 µM)

## Cc1nn(-c2cccc(Cl)c2)c2c1[C@@H]1c3c(ccc4c(C)cc(=O)oc34)OC[C@@H]1CO2
Salmonella typhi
  MIC: 200 µg/mL (≈ 460 µM)
Candida albicans
  MIC: 1000 µg/mL (≈ 2300 µM)
Bacillus subtilis
  MIC: 200 µg/mL (≈ 460 µM)
Clostridium tetani
  MIC: 62.5 µg/mL (≈ 144 µM)
Streptococcus pneumoniae
  MIC: 62.5 µg/mL (≈ 144 µM)
Vibrio cholerae
  MIC: 250 µg/mL (≈ 575 µM)
Escherichia coli
  MIC: 100 µg/mL (≈ 230 µM)
[1]
  inhibition at 250 µg/mL: 19%
[2]
  Activity: 158 mmol
Aspergillus fumigatus
  MIC: 250 µg/mL (≈ 575 µM)

## Cc1nn(-c2ccc(Cl)c(Cl)c2)c2c1[C@@H]1c3cc4cccc(C)c4nc3SC[C@@H]1CO2
Salmonella typhi
  MIC: 250 µg/mL (≈ 534 µM)
Candida albicans
  MIC: 500 µg/mL (≈ 1070 µM)
Bacillus subtilis
  MIC: 200 µg/mL (≈ 427 µM)
Clostridium tetani
  MIC: 250 µg/mL (≈ 534 µM)
Streptococcus pneumoniae
  MIC: 62.5 µg/mL (≈ 133 µM)
Vibrio cholerae
  MIC: 250 µg/mL (≈ 534 µM)
Escherichia coli
  MIC: 250 µg/mL (≈ 534 µM)
[1]
  inhibition at 250 µg/mL: 38%
[2]
  Activity: 61.7 mmol
Aspergillus fumigatus
  MIC: 1000 µg/mL (≈ 2130 µM)

## Cc1nn(-c2cc(Cl)ccc2Cl)c2c1[C@@H]1c3cc4cccc(C)c4nc3SC[C@@H]1CO2
Salmonella typhi
  MIC: 200 µg/mL (≈ 427 µM)
Candida albicans
  MIC: 1000 µg/mL (≈ 2130 µM)
Bacillus subtilis
  MIC: 100 µg/mL (≈ 213 µM)
Clostridium tetani
  MIC: 100 µg/mL (≈ 213 µM)
Streptococcus pneumoniae
  MIC: 250 µg/mL (≈ 534 µM)
Vibrio cholerae
  MIC: 100 µg/mL (≈ 213 µM)
Escherichia coli
  MIC: 62.5 µg/mL (≈ 133 µM)
[1]
  inhibition at 250 µg/mL: 49%
[2]
  Activity: 129 mmol
Aspergillus fumigatus
  MIC: 1000 µg/mL (≈ 2130 µM)

## Cc1ccc(-n2nc(C)c3c2OC[C@H]2CSc4nc5ccccc5cc4[C@@H]32)cc1
Salmonella typhi
  MIC: 125 µg/mL (≈ 313 µM)
Candida albicans
  MIC: 1000 µg/mL (≈ 2500 µM)
Bacillus subtilis
  MIC: 200 µg/mL (≈ 501 µM)
Clostridium tetani
  MIC: 200 µg/mL (≈ 501 µM)
Streptococcus pneumoniae
  MIC: 62.5 µg/mL (≈ 156 µM)
Vibrio cholerae
  MIC: 200 µg/mL (≈ 501 µM)
Escherichia coli
  MIC: 125 µg/mL (≈ 313 µM)
[1]
  inhibition at 250 µg/mL: 33%
[2]
  Activity: 121 mmol
Aspergillus fumigatus
  MIC: 1000 µg/mL (≈ 2500 µM)

## Cc1nn(-c2ccccc2Cl)c2c1[C@@H]1c3cc4cccc(C)c4nc3SC[C@@H]1CO2
Salmonella typhi
  MIC: 250 µg/mL (≈ 576 µM)
Candida albicans
  MIC: 500 µg/mL (≈ 1150 µM)
Bacillus subtilis
  MIC: 125 µg/mL (≈ 288 µM)
Clostridium tetani
  MIC: 125 µg/mL (≈ 288 µM)
Streptococcus pneumoniae
  MIC: 100 µg/mL (≈ 230 µM)
Vibrio cholerae
  MIC: 200 µg/mL (≈ 461 µM)
Escherichia coli
  MIC: 250 µg/mL (≈ 576 µM)
[1]
  inhibition at 250 µg/mL: 29%
[2]
  Activity: 147 mmol
Aspergillus fumigatus
  MIC: 250 µg/mL (≈ 576 µM)

## Cc1cc(=O)oc2c3c(ccc12)OC[C@@H]1COc2c(c(-c4ccccc4)nn2-c2ccccc2)[C@H]31
Salmonella typhi
  MIC: 125 µg/mL (≈ 270 µM)
Candida albicans
  MIC: 500 µg/mL (≈ 1080 µM)
Bacillus subtilis
  MIC: 125 µg/mL (≈ 270 µM)
Clostridium tetani
  MIC: 100 µg/mL (≈ 216 µM)
Streptococcus pneumoniae
  MIC: 100 µg/mL (≈ 216 µM)
Vibrio cholerae
  MIC: 100 µg/mL (≈ 216 µM)
Escherichia coli
  MIC: 62.5 µg/mL (≈ 135 µM)
[1]
  inhibition at 250 µg/mL: 68%
[2]
  Activity: 163 mmol
Aspergillus fumigatus
  MIC: 500 µg/mL (≈ 1080 µM)

## Cc1nn(-c2ccccc2Cl)c2c1[C@@H]1c3c(ccc4c(C)cc(=O)oc34)OC[C@@H]1C(C)(C)O2
Salmonella typhi
  MIC: 125 µg/mL (≈ 270 µM)
Candida albicans
  MIC: 1000 µg/mL (≈ 2160 µM)
Bacillus subtilis
  MIC: 100 µg/mL (≈ 216 µM)
Clostridium tetani
  MIC: 250 µg/mL (≈ 540 µM)
Streptococcus pneumoniae
  MIC: 250 µg/mL (≈ 540 µM)
Vibrio cholerae
  MIC: 250 µg/mL (≈ 540 µM)
Escherichia coli
  MIC: 125 µg/mL (≈ 270 µM)
[1]
  inhibition at 250 µg/mL: 40%
[2]
  Activity: 210 mmol
Aspergillus fumigatus
  MIC: 200 µg/mL (≈ 432 µM)

## Cc1nn(-c2ccccc2Cl)c2c1[C@@H]1c3cc4cccc(C)c4nc3SC[C@@H]1C(C)(C)O2 (single isomer, unassigned)
Salmonella typhi
  MIC: 100 µg/mL (≈ 216 µM)
Candida albicans
  MIC: 250 µg/mL (≈ 541 µM)
Bacillus subtilis
  MIC: 250 µg/mL (≈ 541 µM)
Clostridium tetani
  MIC: 100 µg/mL (≈ 216 µM)
Streptococcus pneumoniae
  MIC: 250 µg/mL (≈ 541 µM)
Vibrio cholerae
  MIC: 200 µg/mL (≈ 433 µM)
Escherichia coli
  MIC: 200 µg/mL (≈ 433 µM)
[1]
  inhibition at 250 µg/mL: 50%
[2]
  Activity: 115 mmol
Aspergillus fumigatus
  MIC: 500 µg/mL (≈ 1080 µM)

## Cc1nn(-c2ccccc2Cl)c2c1[C@@H]1c3cc4ccccc4nc3SC[C@@H]1CO2
Salmonella typhi
  MIC: 250 µg/mL (≈ 595 µM)
Candida albicans
  MIC: 1000 µg/mL (≈ 2380 µM)
Bacillus subtilis
  MIC: 125 µg/mL (≈ 298 µM)
Clostridium tetani
  MIC: 250 µg/mL (≈ 595 µM)
Streptococcus pneumoniae
  MIC: 100 µg/mL (≈ 238 µM)
Vibrio cholerae
  MIC: 250 µg/mL (≈ 595 µM)
Escherichia coli
  MIC: 250 µg/mL (≈ 595 µM)
[1]
  inhibition at 250 µg/mL: 52%
[2]
  Activity: 90.9 mmol
Aspergillus fumigatus
  MIC: > 1000 µg/mL

## Cc1nn(-c2ccc([N+](=O)[O-])cc2)c2c1[C@@H]1c3c(ccc4c(C)cc(=O)oc34)OC[C@@H]1CO2
Salmonella typhi
  MIC: 200 µg/mL (≈ 449 µM)
Candida albicans
  MIC: 1000 µg/mL (≈ 2250 µM)
Bacillus subtilis
  MIC: 200 µg/mL (≈ 449 µM)
Clostridium tetani
  MIC: 250 µg/mL (≈ 561 µM)
Streptococcus pneumoniae
  MIC: 250 µg/mL (≈ 561 µM)
Vibrio cholerae
  MIC: 250 µg/mL (≈ 561 µM)
Escherichia coli
  MIC: 125 µg/mL (≈ 281 µM)
[1]
  inhibition at 250 µg/mL: 79%
[2]
  Activity: 163 mmol
Aspergillus fumigatus
  MIC: 250 µg/mL (≈ 561 µM)
